AHR act – activators of human aryl hydrocarbon receptor. P35869. AHR-responsive luciferase reporter cells, luminescence. activation, % at 5 µM. 320,000 tested, 2.5% active. AID 2796; in the data active means activation above about 47%;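 further: 0% = vehicle wells and 100% = reference agonist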
FXIa inh – inhibitors of human coagulation factor XIa | P03951 | purified FXIa, Boc-Glu-Ala-Arg-AMC fluorogenic substrate | inhibition, % at 5 µM | 220,000 tested, 0.14% active | AID 798;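 active means inhibition of at least 40%; inactive means inhibition below 40%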;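 further: fluorescence of freed AMC excited at 355 nm; 0% = enzyme without compound and 100% = no enzyme blank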
Target sequence (P03951 19-387 limits assumed): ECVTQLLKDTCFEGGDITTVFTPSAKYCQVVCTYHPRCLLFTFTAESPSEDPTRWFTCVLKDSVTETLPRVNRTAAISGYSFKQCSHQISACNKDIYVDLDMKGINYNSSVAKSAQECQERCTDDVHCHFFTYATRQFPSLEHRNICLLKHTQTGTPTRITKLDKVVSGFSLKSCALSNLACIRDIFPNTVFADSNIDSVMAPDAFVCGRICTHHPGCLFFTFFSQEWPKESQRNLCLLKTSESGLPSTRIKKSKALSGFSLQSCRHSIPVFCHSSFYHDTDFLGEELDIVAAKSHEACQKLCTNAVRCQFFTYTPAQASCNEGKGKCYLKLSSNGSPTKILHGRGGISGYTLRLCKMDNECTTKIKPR
Target sequence (P03951 388-625 limits assumed): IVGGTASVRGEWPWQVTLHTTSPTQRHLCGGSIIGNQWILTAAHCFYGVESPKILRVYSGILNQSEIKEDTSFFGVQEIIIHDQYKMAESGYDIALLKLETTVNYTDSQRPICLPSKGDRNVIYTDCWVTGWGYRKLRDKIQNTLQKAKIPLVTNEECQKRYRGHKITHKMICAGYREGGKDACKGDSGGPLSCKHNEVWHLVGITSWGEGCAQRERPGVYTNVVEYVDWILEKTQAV
STAT3 activator – increases IL-6 driven STAT3 reporter signal. AID 871. U3A cells, IL-6 STAT3-luciferase reporter, luminescence; 100% = signal with IL-6 EC80 alone. 190,000 tested, 0.91% active. activation (% of control), % at 5.6 µM;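 active means activation above the screen-wide mean of compound activation plus 3 SD, cut at about 130% in these data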;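 further: 0% = background luminescence of wells with medium and substrate only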
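Test system: STAT3-luciferase reporter U3A cells; Detection: reporter luminescence signal; Times: 1 h compound pre-exposure, 6 h IL-6 stimulation, 37 °C; Benchmarks: IL-6-only high control; Also added: IL-6 stimulus at 33 ng/mL final.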
FXIIa inh 1536 – inhibitors of human coagulation factor XIIa; P00748; purified FXIIa, Boc-QGR-AMC fluorogenic substrate, 2 h; inhibition, % at 5 µM; 220,000 tested, 0.3% active; in the data active means inhibition above about 40%;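 further: 0% = enzyme with no compound and 100% = blank without enzyme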
hK5 inh – blocks human kallikrein 5 protease activity | Q9Y337 | recombinant hK5, fluorogenic AMC substrate cleavage | inhibition, % at 5 µM | 210,000 tested, 0.59% active | AID 873;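 active means inhibition of 40% or more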;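 further: 0% = enzyme controls without compound and 100% = no-enzyme blanks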
Thrombin inh – inhibitors of human thrombin; P00734; alpha-thrombin, Boc-VPR-AMC fluorogenic substrate cleavage; inhibition, % at 5 µM; 220,000 tested, 0.26% active; AID 1046;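 active means inhibition at or above 40%; inactive means inhibition below 40%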;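 further: 0% = enzyme with no compound and 100% = wells without enzyme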
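Material: human alpha-thrombin protein; Also added: Boc-VPR-AMC substrate, 15 µM final; Timing: enzyme reaction carried out at room temperature; Signal: fluorescence, ex 355 nm, em 460 nm; Measure: % inhibition of thrombin; Controls: enzyme without compound as high, wells lacking enzyme as low.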
Starred values were filed as active, the others as inactive; nt = no result given. Compounds with a hit are over-represented: about 3.5% of the library has one in this group of screens.

SMILES | AHR act | FXIa inh | STAT3 activator | FXIIa inh 1536 | hK5 inh | Thrombin inh
CCCn1c(=O)c(C(=O)Nc2ccccc2C)c(O)c2ccccc21 | 15 | nt | nt | nt | nt | nt
Nc1cc(Cl)nc(N/N=C/c2ccccc2[N+](=O)[O-])n1 | 52* | 6 | 105 | 16 | -6 | 4
CC(C)c1ccc(NC(=O)CSc2nc3ccsc3c(=O)n2CCC(=O)O)cc1 | 2 | nt | nt | nt | nt | nt
O=c1[nH]cnc2c1ncn2[C@@H]1O[C@H](COS(=O)(=O)O)[C@@H](O)[C@H]1O | -1 | nt | nt | nt | nt | nt
O=C(Nc1nc(-c2ccc(Cl)s2)cs1)c1cccs1 | 71* | 91* | 102 | 73* | 16 | 39
Cc1ccc(C)c(C(=O)Nc2nc3ccccc3[nH]2)c1 | 48* | nt | nt | nt | nt | nt
COc1ccc(/C=N/NC(=O)c2sc(C)nc2C)cc1 | 56* | -6 | 101 | nt | -4 | -5
Cc1ccc(C(=O)N2CCCC(Nc3ccc(F)cc3)C2)cc1C (stereo unspecified) | 1 | nt | nt | nt | nt | nt
COC(=O)c1ccc(Nc2nc(C)cc(=O)[nH]2)cc1 | 12 | 24 | 97 | 41* | -16 | 3
Cc1noc(C(=O)Nc2cc(Cl)ccc2O)c1Cl | 56* | nt | nt | nt | nt | nt
CC(=O)Nc1ccc(NC(=O)CN(c2ccc(F)cc2)S(=O)(=O)c2ccc3c(c2)OCCO3)cc1 | 6 | 1 | 99 | 19 | -4 | 3
COc1cccc(C(=O)Nc2ccc3c(c2)n(C)c(=O)n3C)c1 | 48* | nt | nt | nt | nt | nt
CC(=O)NNC(=S)NC(=O)c1ccc(C)cc1 | 7 | 1 | 106 | 12 | -5 | 19
Cc1cc(NS(=O)(=O)c2ccc(Nc3nc(-c4ccc(C)c(C)c4)cs3)cc2)no1 | 0 | -1 | 95 | 0 | -8 | -6
Cn1c(Cn2c(=O)sc3ccccc32)nnc1SCC(=O)Nc1ccc2c(c1)OCO2 | 59* | -11 | 96 | -3 | 3 | 4
O=C(N/N=C/c1ccc2c(c1)OCO2)C1COc2ccccc2O1 (stereo unspecified) | 7 | -1 | 85 | 17 | 46* | 6
COc1ccc(CNC(=O)CN2CCN(c3ccccc3)CC2)cc1 | 2 | nt | nt | nt | nt | nt
Cc1cccc(-n2ncc3c2CCCC3NC(=O)CCN2CCCO2)c1C (stereo unspecified) | 1 | nt | nt | nt | nt | nt
CCOc1ccccc1NC(=O)NCc1cccnc1 | 84* | -3 | 92 | 4 | -4 | -4
Fc1ccc(NC(=S)Nc2cc(-c3ccccc3)[nH]n2)cc1Cl | 53* | -6 | 115 | -7 | -23 | 1
CCOC(=O)/C=c1\s/c(=C\c2sccc2C)c(=O)n1CC(=O)NCc1ccc(C)cc1 | 2 | -1 | 101 | 4 | nt | -3
O=C(CSc1ccc(-c2ccco2)nn1)Nc1ccc(F)cc1F | 5 | nt | nt | nt | nt | nt
Cn1c(=O)n(CCOc2ccccc2Cl)c2ccccc21 | 59* | 17 | 109 | 27 | -6 | 1
C/C(=N\NC(=O)c1ccoc1C)c1cccc2ccccc12 | 3 | nt | nt | nt | nt | nt
Cc1cc(C(=O)N/N=C/c2c(C)[nH]c3ccccc23)n[nH]1 | 17 | -1 | nt | 7 | 1 | -3
SMILES | AHR act | FXIa inh | STAT3 activator | FXIIa inh 1536 | hK5 inh | Thrombin inh
CCn1nc(C)c(NC(=O)/C=C/c2cnn(C)c2C)c1C | 1 | 18 | 98 | 23 | -10 | 4
O=C(CN1C(=O)c2cccc3cccc1c23)Nc1cccnc1 | 54* | -4 | 106 | 4 | -15 | -6
CCOc1ccc(C(=O)Nc2ccc(N3CCN(C)CC3)cc2)cc1Br | 57* | 0 | 98 | 16 | 5 | 4
CCCCNC(=O)Nc1ncn[nH]1 | 0 | 8 | nt | 8 | 8 | -1
O=C(Nc1ccc2c(c1)OCO2)c1cc(Cl)ccn1 | 67* | nt | nt | nt | nt | nt
COC(=O)CCC(=O)Nc1cccc2c(NC(=O)CCC(=O)OC)cccc12 | 2 | -3 | 101 | -3 | 4 | -6
COc1ccc(/C=N/NC(=O)CN2CCN(Cc3ccccc3)CC2)cc1Br | 2 | -5 | nt | 7 | 5 | -3
O=c1c2c(-c3cccs3)csc2ncn1-c1ccc(Br)cc1 | 65* | -1 | 104 | 13 | -20 | 1
COc1ccc2c3n([n+]([O-])c2c1)CCN=C3c1ccc(C)cc1 | 29 | nt | nt | nt | nt | nt
CCn1cc(C(=O)NCc2ccc3c(c2)OCO3)c(=O)c2cc(S(=O)(=O)N3CCOCC3)ccc21 | 0 | -13 | 104 | -4 | -8 | 93*
CC1=CCC(/C=N\Nc2nnc3c(n2)[nH]c2ccccc23)CC1 (stereo unspecified) | 55* | 6 | 112 | 9 | -4 | -15
CCC(=O)n1nc(-c2ccc(OC)cc2)nc1NCc1cccs1 | nt | 1 | 102 | 7 | -5 | 89*
c1ccc2[nH]c(CSc3nnc(-c4ccncc4)o3)nc2c1 | 26 | 3 | 110 | 0 | -26 | 1
COc1ccc(N)c2c1C(=O)c1ccccc1C2=O | 2 | 2 | 88 | 0 | -11 | -2
Cc1cc(Nc2ccc3c(c2)OCCO3)c2ccccc2n1 | 34 | 9 | 91 | 10 | -2 | 2
Fc1ccc2cnc(-c3ccccc3F)cc2c1 | 32 | nt | nt | nt | nt | nt
CCN(CC(=O)Nc1cc(Cl)ccc1C)C(=O)c1ccc2c(c1)NC(=O)C(C)S2 (stereo unspecified) | 8 | nt | nt | nt | nt | nt
Cc1ccc(NCC(=O)N/N=C\c2cccc(O)c2)cc1 | 65* | 10 | 101 | 12 | 5 | 1
CCCn1c(NCc2cccs2)nc2ccccc21 | 4 | 9 | 104 | 24 | 56* | 17
COc1ccc(NC(=S)Nc2cccc(C(F)(F)F)c2)c(C)c1 | 1 | 0 | 100 | 4 | nt | -4
O=C(NC1CCCCC1)c1ccc(Br)o1 | 6 | 1 | 102 | 8 | 83* | 15
CC(C1CC2CCC1C2)n1c(-c2ccco2)n[nH]c1=S (stereo unspecified) | 1 | 3 | 106 | 12 | 2 | 8
CCCOc1ccc(CNC(=S)Nc2ccccc2)cc1Cl | 76* | nt | nt | nt | nt | nt
O=C(CSc1cccc[n+]1[O-])Nc1ccc(N2CCOCC2)cc1 | 6 | -4 | 99 | 6 | -3 | -6
COc1ccc(CNC(=O)c2cc3c(=O)n4ccccc4nc3n(Cc3ccco3)c2=N)cc1 | nt | nt | 96 | nt | nt | nt
Cc1c(CCOC(=O)C23CC4CC(CC(C4)C2)C3)sc[n+]1Cc1ccccc1 | 69* | -3 | 105 | 7 | -10 | -1
Cc1cc(F)ccc1N1CCC(N2CCN(CCC(C)C)C(CCO)C2)CC1 (stereo unspecified) | -1 | 40 | 94 | 28 | 42* | 45*
O=c1c2c(-c3cccs3)csc2ncn1/N=C/c1ccc(OC(F)F)cc1 | 56* | 5 | 92 | 12 | 3 | -1
Clc1ccc(C2Nc3cccc4cccc(c34)N2)cc1 | 60* | nt | nt | nt | nt | nt
O=C(COC(=O)c1ccccc1O)NCCCc1ccccc1 | 3 | 0 | 107 | 7 | nt | -2

Assay outcomes from PubChem BioAssay.
